From ChEMBL document CHEMBL2321850, “Fragment-based discovery of 8-hydroxyquinoline inhibitors of the HIV-1 integrase-lens epithelium-derived growth factor/p75 (IN-LEDGF/p75) interaction” (J Med Chem, 2013) come the findings set out here.

One series concerns MT4. The series can be described thus: Cytotoxicity against human MT4 cells assessed as cell viability after 72 hrs by MTT assay. In kind it is cell-based. The note with it: mt4, 72 h. Summed up:
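MT-4 cells exposed to fivefold serial dilutions of compound run in parallel with the antiviral MTT cytopathic-effect assay; CC50 taken as the concentration killing 50% of MT-4 cells.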

Series [1] has as its system Human immunodeficiency virus. The series can be described thus: Antiviral activity against HIV infected human MT4 cells assessed as decrease of virus-induced cytopathic effect after 72 hrs by MTT assay. The class given is functional, organism-based. To be noted: Human immunodeficiency virus 1, MT4, 72 h. Summed up:
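MT-4 cells infected with 100 to 300 CCID50 of HIV (CCID50 from virus-stock titration on MT-4) in presence of fivefold serial compound dilutions; protection from viral cytopathic effect read by MTT; EC50 = concentration giving 50% protection. CC50 in MT-4 cells measured in parallel.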

Series [2] deals with Human immunodeficiency virus 1. The series can be described thus: Inhibition of HIV-1 FLAG-6x-His-tagged integrase interaction to FLAG-tagged LEDGF/p75 at 10 uM preincubated for 30 mins prior to LEDGF/p75 addition measured after 60 mins by quenching assay.
Series [3] deals with T1, Human immunodeficiency virus type 1 integrase (Human immunodeficiency virus 1, UniProt Q7ZJM1). The experiment in a line: Inhibition of HIV-1 integrase strand transfer activity.
T1 sequence (Q7ZJM1 whole entry): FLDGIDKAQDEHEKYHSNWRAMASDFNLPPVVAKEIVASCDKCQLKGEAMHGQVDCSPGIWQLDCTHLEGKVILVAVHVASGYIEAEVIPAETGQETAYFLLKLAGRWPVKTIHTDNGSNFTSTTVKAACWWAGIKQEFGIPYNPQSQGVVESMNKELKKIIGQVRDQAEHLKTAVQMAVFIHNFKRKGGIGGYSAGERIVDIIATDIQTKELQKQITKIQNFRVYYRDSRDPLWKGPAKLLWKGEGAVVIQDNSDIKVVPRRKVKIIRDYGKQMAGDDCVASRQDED
The target of series [4] is T1, Human immunodeficiency virus type 1 integrase. The series can be described thus: Inhibition of HIV-1 integrase 3'-processing activity.
The test system of a further series is LNCaP. The series can be described thus: Cytotoxicity against human LNCAP cells assessed as inhibition of cell proliferation after 72 hrs by MTT assay. The class given is cell-based.
A short description of series [5]: Inhibition of HIV-1 His6-tagged integrase interaction to FLAG-tagged LEDGF/p75 preincubated for 30 mins prior to LEDGF/p75 addition measured after 60 mins by alphascreen assay. Set-up: species or system Human immunodeficiency virus 1. In a few lines: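 His6-tagged IN (300 nM final) preincubated with compound (20 µM final) 30 min at 4 °C, then FLAG-LEDGF/p75 (300 nM final) added for 60 min at 4 °C; Ni-chelate donor and anti-FLAG acceptor beads (20 µg/mL each) added, 1 h at 30 °C, light-protected; acceptor-bead emission read.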

Series [6] is described as follows: Cytotoxicity against human LNCAP cells assessed as growth inhibition at 10 uM after 72 hrs by MTT assay. In kind it is cell-based. The note with it: read-out: Activity.
Series [7] is described as follows: Selectivity index, ratio of CC50 for human MT4 cells to EC50 for HIV infected human MT4 cells. In kind it is toxicity, cell-based. To be noted: MT4 cells (CC50) and HIV-infected MT4 cells (EC50). Summed up: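 MT-4 cells infected with 100 to 300 CCID50 of HIV in the presence of fivefold serial compound dilutions. Protection against virus-induced cytopathic effect was read by MTT to give EC50. CC50 came from parallel MTT viability testing of uninfected MT-4 cells. Selectivity index was calculated as CC50/EC50.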

pEC50, pIC50: −log10 of the molar value.

As to `O=C(CC(Sc1cccc2cccnc12)c1ccc(OC(F)F)cc1)c1ccco1` (configuration not stated), the CC50 in the series on MT4 came out at 2 µM; in the series on LNCaP it was 0.8 µM. Also, in series [1], the pEC50 was below 5.70. The same compound registered an inhibition in [2] below 50%. For the same compound, the pIC50 in series [3] is below 4.70; in [4], below 4.70; in series [5] it was 5.52. Moreover, the inhibition at 72 h, 10 µM in [6] is 73%.
As to `Cc1ccccc1NCc1ccc(O)c2ncccc12`, the results for the CC50 with MT4 and with LNCaP were 9 µM and above 10 µM, respectively. The pEC50 in [1] was below 5.05. The compound further yielded an inhibition in [2] below 50%. In addition, the negative-log IC50 (pIC50) in [3] is below 4.70; in series [4], below 4.70; in [5] it was 5.85. In addition, the inhibition at 72 h, 10 µM in series [6] was found to be 0%.
Turning to `O=C(CC(Sc1cccc2cccnc12)c1ccc(F)cc1)c1cccs1` (configuration not stated), the inhibition in series [2] was below 50%. Further, the pIC50 was below 4.70 in [3], below 4.70 in series [4] and 5.52 in series [5]. Also, the CC50 in the series on LNCaP was above 10 µM. Further, the inhibition at 72 h, 10 µM in series [6] was determined as 21%.
In the case of `Cc1ccc(S(=O)(=O)NC(=O)Oc2cccc3cccnc23)cc1`, the CC50 is 2 µM in the series with MT4 and above 10 µM with LNCaP. In series [1], the pEC50 is below 5.70. The same compound gave an inhibition in [2] below 50%. The negative-log IC50 (pIC50) in series [3] is below 4.70; in series [4], below 4.70; in [5], 5.77. In addition, the inhibition at 72 h, 10 µM in series [6] was determined as 13%.
`Oc1ccc(CN2CCCCC2)c2cccnc12`: the half-maximal cytotoxic concentration (CC50) is 9 µM in the series on MT4 and above 10 µM in the series on LNCaP. In addition, the pEC50 in series [1] was below 5.05. The inhibition in series [2] was below 50%. The pIC50 in [3] was below 4.70; in series [4], below 4.70; in series [5], 6.40.
Turning to `Cc1ccc(NCc2ccc(O)c3ncccc23)cc1`, in series [7], the selectivity ratio came out at 2. For the same compound, the CC50 is 36.5 µM with MT4 and above 10 µM in the series with LNCaP. Also, in series [1], the negative logarithm of the EC50 (pEC50) was 4.81. This compound also came in with an inhibition in series [2] below 50%. Moreover, the values for the negative logarithm of the IC50 (pIC50) in [3], in series [4] and in series [5] were below 4.70, below 4.70 and 5.48, respectively.
Take `CCOC(=O)N1CCN(Cc2ccc(O)c3ncccc23)CC1`: the figures for the CC50 with MT4 and in the series on LNCaP were 9 µM and above 10 µM, respectively. Besides, the pEC50 in [1] is below 5.05. The inhibition in series [2] is below 50%. Besides, the pIC50 was below 4.70 in [3], below 4.70 in series [4] and 5.82 in [5].
Turning to `Cc1ccc(NCc2ccc(O)c3ncccc23)cc1C`, the selectivity ratio in series [7] is 2. In addition, the CC50 in the series on MT4 was 33.5 µM; in the series with LNCaP it was above 10 µM. Moreover, the pEC50 in series [1] was 4.75. In series [2], the inhibition is below 50%. The pIC50 in series [3] was below 4.70; in series [4], below 4.70; in series [5] it was 5.34.
Consider `Cc1cccc(NCc2ccc(O)c3ncccc23)n1`, for which the 50% cytotoxic concentration (CC50) in the series on MT4 was 2 µM; in the series with LNCaP, above 10 µM. The negative-log EC50 (pEC50) in series [1] was below 5.70. The compound further yielded an inhibition in series [2] below 50%. Moreover, the negative logarithm of the IC50 (pIC50) in series [3] is below 4.70; in series [4], below 4.70; in series [5], 5.55.
